Holding throughout (assay type): functional, cell-based
Experiment [1] relates to LNCaP. The experiment is described as follows: Cytotoxicity against human LNCAP cells assessed as reduction in cell number incubated for 72 hrs. The method, boiled down: (§1)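 RPMI-1640 with 4 mM L-glutamine and 10% FBS for culture. 2000 cells/well seeded overnight, then 72 h exposure to seven 3-fold dilutions (top 100 µM; top 900 µM for the reference autophagy inhibitor in MDA-MB-361). Cell number by CyQUANT relative to vehicle. IC50 from concentration–response curves, mean ± SEM, n ≥ 6.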

A short description of experiment [2]: Inhibition of cell proliferation of PDAC cells (unknown origin).
Experiment [3] can be described thus: Inhibition of cell proliferation of lung cancer cells (unknown origin). The note with it: Cancer cell lines.
Experiment [4] in a line: Reduction in GFP expression in human SKBR3 cells transfected with plasmids co-expressing GFP and shRNAs against REV-ERBbeta followed by compound treatment 24 hrs post-transfection and measured 48 hrs post dose. The note with it: SK-BR-3.
The test system of experiment [5] is HepG2. The experiment is described as follows: Cytotoxicity against human HepG2 cells assessed as reduction in cell number incubated for 72 hrs. The note with it: HepG2, 72 h. The method, boiled down:
(§2)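 Grown in high-glucose DMEM with 4 mM L-glutamine, 10% FBS and 0.5 mM sodium pyruvate. Seeded at 2000 cells/well overnight, then treated 72 h with seven 3-fold dilutions from 100 µM. Cell number by CyQUANT, % of vehicle. IC50 by log(inhibitor)–response fit, mean ± SEM, n ≥ 6.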

In experiment [6] the test system is LNCaP. The experiment can be described thus: Reduction in GFP expression in human LNCAP cells transfected with plasmids co-expressing GFP and shRNAs against REV-ERBbeta followed by compound treatment 24 hrs post-transfection and measured 48 hrs post dose.
Experiment [7] deals with HepG2. The experiment can be described thus: Reduction in GFP expression in human HepG2 cells transfected with plasmids co-expressing GFP and shRNAs against REV-ERBbeta followed by compound treatment 24 hrs post-transfection and measured 48 hrs post dose.
Experiment [8] in a line: Cytotoxicity against human SKBR3 cells assessed as reduction in cell number incubated for 72 hrs. The note with it: SK-BR-3, 72 h. The method, boiled down:
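McCoy's medium plus 10% FBS; 2000 cells/well, overnight attachment, 72 h treatment with seven 3-fold dilutions from 100 µM (900 µM top for the reference autophagy inhibitor). CyQUANT cell number as % of vehicle. IC50 by log(inhibitor)–response fitting, mean ± SEM of ≥6 experiments.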

In a further experiment the test system is MDA-MB-361. The experiment can be described thus: Cytotoxicity against human MDA-MB-361 cells assessed as reduction in cell number incubated for 72 hrs. The note with it: MDA-MB-361, 72 h. The method, boiled down: as §1
The next experiment relates to MCF7. The experiment is described as follows: Cytotoxicity against human MCF7 cells assessed as reduction in cell number incubated for 72 hrs. The note with it: MCF7, 72 h. The method, boiled down: as §2
Experiment [9] can be described thus: Inhibition of cell proliferation of breast cancer cells (unknown origin). The note with it: Cancer cell lines.

The values that follow come from ChEMBL document CHEMBL3588752, “Synthesis and in Vitro Anticancer Activity of the First Class of Dual Inhibitors of REV-ERBβ and Autophagy” (J Med Chem, 2015).

Each structure is given as a SMILES string. Active and inactive are the calls of the source. No cut-off for these calls is given here. Some results are limits rather than exact numbers.

For orientation: IC50 means the midpoint of a concentration-inhibition curve.

With `CCN(CC)CCCC(C)Nc1ccnc2cc(Cl)ccc12` (racemic) [CHLOROQUINE], the IC50 with LNCaP [1] was 32.9 µM; in [2], 10 µM; in experiment [3] it was greater than 100 µM; with HepG2 [5], 25 µM; in experiment [8], 50.4 µM; with MDA-MB-361, 97 µM. Moreover, the results for the IC50 (with MCF7; in experiment [9]) were 23.4 µM and greater than 100 µM, respectively. The outcome (in [4]; with LNCaP [6]; in the experiment on HepG2 [7]) was Active.
